Results taken from ChEMBL document CHEMBL2434915, “2-(2-Hydrazinyl)thiazole derivatives: design, synthesis and in vitro antimycobacterial studies” (Eur J Med Chem, 2013).
In brackets after ≈: the same amount, converted by molar mass.

Assays:
[1] = test system: Mycobacterium tuberculosis; assay: Antimycobacterial activity against Mycobacterium tuberculosis H37Rv after 5 days by broth microdilution method; format: functional; settings: 120 h
In short: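 Twofold DMSO dilutions (final 100 to 0.19, units as printed unclear) in Middlebrook 7H9 with 0.2% glycerol, 0.05% Tween 80 and 10% ADC; inoculum 3-7 x 10⁵ CFU/ml; 37°C for 5 days. Resazurin/Tween 80 then added, 24 h more at 37°C; A575/A610 read. MIC = lowest concentration giving 80% inhibition versus medium-only (100%) and drug-free culture (0%) controls; isoniazid reference.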

A549 = assay: Cytotoxicity against human A549 cells after 48 hrs by MTT assay; format: cell-based
In short: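 A549 human lung carcinoma type II epithelial cells kept in RPMI-1640 with 5% FBS, penicillin/streptomycin and 2 mM L-glutamine at 37 °C, 5% CO2. Seeded at 3 × 10³ cells/well and left overnight. Exposed to compounds at various concentrations for 48 h. After a PBS wash, MTT (5 mg/ml) was added for 4 h at 37 °C. Formazan dissolved in DMSO, read at 540 nm. IC50 from survival plots; mean ±SE, n=5.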

Compound	MIC [1]	IC50 (A549)
CCOC(=O)c1sc(N/N=C/c2cccc(O)c2)nc1C	> 200 µM	
CCOC(=O)c1sc(N/N=C/c2ccc([N+](=O)[O-])cc2)nc1C	200 µM (≈ 66.9 µg/mL)	
CC(=O)c1sc(N/N=C/c2ccc(Cl)cc2Cl)nc1C	> 200 µM	
COc1cc(/C=N/Nc2nc(C)c(C(C)=O)s2)cc(OC)c1OC	> 200 µM	
CC(=O)c1sc(N/N=C/c2cccc3c2OCO3)nc1C	> 200 µM	
CCOC(=O)c1sc(N/N=C/c2ccco2)nc1C	200 µM (≈ 55.9 µg/mL)	
CCOC(=O)c1sc(N/N=C(\C)c2cccs2)nc1C	100 µM (≈ 30.9 µg/mL)	
CCOC(=O)c1sc(N/N=C/c2c[nH]c3ccccc23)nc1C	200 µM (≈ 65.7 µg/mL)	
CCOC(=O)c1sc(N/N=C(\C)c2ccccn2)nc1C	12.5 µM (≈ 3.8 µg/mL)	140 µg/mL (≈ 460 µM)
CCOC(=O)c1sc(N/N=C(\C)c2cccnc2)nc1C	> 200 µM	
CCOC(=O)c1sc(N/N=C(\C)c2ccncc2)nc1C	200 µM (≈ 60.9 µg/mL)	
CC(=O)c1sc(N/N=C/c2ccco2)nc1C	200 µM (≈ 49.9 µg/mL)	
CC(=O)c1sc(N/N=C(\C)c2cccs2)nc1C	200 µM (≈ 55.9 µg/mL)	
CC(=O)c1sc(N/N=C/c2c[nH]c3ccccc23)nc1C	> 200 µM	
CC(=O)c1sc(N/N=C(\C)c2ccccn2)nc1C	100 µM (≈ 27.4 µg/mL)	50 µg/mL (≈ 182 µM)
CCOC(=O)Cc1csc(N/N=C(\C)c2ccccn2)n1	200 µM (≈ 60.9 µg/mL)	200 µg/mL (≈ 657 µM)
CCOC(=O)Cc1csc(N/N=C(\C)c2cccnc2)n1	200 µM (≈ 60.9 µg/mL)	
CCOC(=O)c1sc(N/N=C/c2ccccc2)nc1C	> 200 µM	
CCOC(=O)c1sc(N/N=C(\C)c2ccccc2)nc1C	> 200 µM	150 µg/mL (≈ 494 µM)

Compound	MIC [1]	IC50 (A549)
CCOC(=O)c1sc(N/N=C(\C)c2ccc(F)cc2)nc1C	200 µM (≈ 64.3 µg/mL)	
CCOC(=O)c1sc(N/N=C/c2ccccc2Cl)nc1C	> 200 µM	
CCOC(=O)c1sc(N/N=C(\C)c2cccc(Cl)c2)nc1C	> 200 µM	
CCOC(=O)c1sc(N/N=C/c2ccc(Cl)cc2)nc1C	> 200 µM	
CCOC(=O)c1sc(N/N=C/c2ccc(Cl)cc2Cl)nc1C	> 200 µM	
CCOC(=O)c1sc(N/N=C/c2cccc(Br)c2)nc1C	> 200 µM	
CCOC(=O)c1sc(N/N=C/c2ccccc2O)nc1C	25 µM (≈ 7.63 µg/mL)	
CCOC(=O)c1sc(N/N=C/c2ccc(O)cc2)nc1C	> 200 µM	
CCOC(=O)c1sc(N/N=C/c2ccc(OC)cc2)nc1C	> 200 µM	
CCOC(=O)c1sc(N/N=C/c2ccc(O)c(OC)c2)nc1C	> 200 µM	
CCOC(=O)c1sc(N/N=C/c2ccc(O)c(OCC)c2)nc1C	> 200 µM	
CCOC(=O)c1sc(N/N=C/c2ccc(OC)c(O)c2)nc1C	> 200 µM	
CCOC(=O)c1sc(N/N=C/c2ccc(OC)c(OC)c2)nc1C	> 200 µM	
CCOC(=O)c1sc(N/N=C/c2ccc3c(c2)OCO3)nc1C	> 200 µM	
CCOC(=O)c1sc(N/N=C/c2cc(OC)c(OC)c(OC)c2)nc1C	> 200 µM	
CCOC(=O)c1sc(N/N=C/c2ccc(C)cc2)nc1C	> 200 µM	
CCOC(=O)c1sc(N/N=C/c2ccc(N(C)C)cc2)nc1C	200 µM (≈ 66.5 µg/mL)	
CCOC(=O)c1sc(N/N=C/c2ccccc2[N+](=O)[O-])nc1C	> 200 µM	
NNC(=O)c1ccncc1 [ISONIAZID]	0.45 µM (≈ 0.0617 µg/mL)	
